Source: ChEMBL document CHEMBL5137098, “Discovery of Substituted Di(pyridin-2-yl)-1,2,4-thiadiazol-5-amines as Novel Macrofilaricidal Compounds for the Treatment of Human Filarial Infections” (J Med Chem, 2022)
≈ marks a conversion by molar mass, not a printed value.

Legend:
[1] = Metabolic stability in rat liver microsome assessed as compound remaining at 3 uM measured at 30 mins in presence of NADPH by LC-MS/MS analysis; format: ADME; settings: liver microsomes, read-out: Stability
Method in brief: (§1)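 Liver microsomes at 0.3 mg/mL with 1 mM NADPH in 200 mM phosphate buffer plus 2 mM MgCl2, pH 7.4, at 37 °C. Substrate 3 µM, incubated 30 min, triplicate. Percent remaining measured by LC-MS/MS.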

[2] = Metabolic stability in human liver microsome assessed as compound remaining at 3 uM measured at 30 mins in presence of NADPH by LC-MS/MS analysis; format: ADME; settings: liver microsomes, read-out: Stability; method in brief: as §1
P-glycoprotein (human) = assay: Efflux ratio of apparent permeability in MDCK-II cells expressing human P-glycoprotein gene at 10 uM measured at 2 hrs by LC-MS/MS analysis; format: ADME, cell-based, Canis lupus familiaris; settings: dog, MDCK-MDR1
[3] = Metabolic stability in human liver S9 fraction assessed as compound remaining at 3 uM measured at 60 mins by LC-MS/MS analysis; format: ADME, subcellular; settings: read-out: Stability
[4] = Metabolic stability in rat liver S9 fraction assessed as compound remaining at 3 uM measured at 60 mins by LC-MS/MS analysis; format: ADME, subcellular; settings: read-out: Stability
Litomosoides sigmodontis [5] = assay: Antiparasitic activity against Litomosoides sigmodontis infected in BALB/c mouse assessed as reduction in worm burden at 10 mg/kg, po qd administered for 7 days; format: functional; parameters: scale not given: the % may be the effect or the level left; settings: time 7 day
Litomosoides sigmodontis [6] = assay: Antiparasitic activity against Litomosoides sigmodontis infected in BALB/c mouse assessed as reduction in worm burden at 30 mg/kg, po TID administered for 5 days; format: functional; parameters: scale not given: the % may be the effect or the level left; settings: time 5 day
[7] = Metabolic stability in mouse liver microsome assessed as compound remaining at 3 uM measured at 30 mins in presence of NADPH by LC-MS/MS analysis; format: ADME; settings: liver microsomes, read-out: Stability; method in brief: as §1
Litomosoides sigmodontis [8] = assay: Antiparasitic activity against Litomosoides sigmodontis infected in BALB/c mouse assessed as reduction in worm burden at 30 mg/kg, po BID administered for 7 days; format: functional; parameters: scale not given: the % may be the effect or the level left; settings: time 7 day
[9] = Kinetic solubility of compound incubated for 24 hrs; format: physicochemical; settings: for Kinetic_solubility: 24 h
Method in brief: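 10 mM DMSO stock diluted into buffer to 200 µM final, 2% DMSO, run in duplicate. Buffers were pH 7.4 0.1 M potassium phosphate, pH 2.2, 6.8 and 5. Shaken 24 h at room temperature in a filter plate, then filtered by positive pressure. Single-point calibration against DMSO standards.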

Onchocerca volvulus = assay: Antiparasitic activity against Onchocerca volvulus L5 assessed as reduction in motility at 1 uM; parameters: scale not given: the % may be the effect or the level left
[10] = Octanol/water distribution coefficient, logD of the compound at pH 7.4 sonicated for 30 mins followed by 24 hrs shaking; format: physicochemical
Method in brief: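 Octanol/pH 7.4 0.1 M potassium phosphate partition. Sample at 1000 uM from 10 mM DMSO stock, 10% DMSO final. Sonicated 30 min, then shaken 24 h at 750 rpm at room temperature. Plate centrifuged 3600 rpm for 30 min.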

Onchocerca gutturosa = assay: Anti-filarial activity against Onchocerca gutturosa adult worms assessed as reduction in worm motility measured every 24 hrs for 5 days by olympus inverted microscopic analysis; format: functional, organism-based
Method in brief: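 Adult worm motility read every 24 h, ending at 120 h. Serial 1-in-4 drug dilutions run to the activity endpoint. EC50 for motility reduction given as geomean, n=2.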

Litomosoides sigmodontis [11] = assay: Antiparasitic activity against Litomosoides sigmodontis infected in BALB/c mouse assessed as reduction in worm burden at 30 mg/kg, po BID administered for 6 days; format: functional; parameters: scale not given: the % may be the effect or the level left; settings: time 6 day
[12] = Mutagenicity in Salmonella typhimurium TA1535 in presence of liver S9 fraction by AMES test; format: toxicity, subcellular; settings: salmonella enterica subsp. enterica serovar typhimurium
[13] = Mutagenicity in Salmonella typhimurium TA97 in presence of liver S9 fraction by AMES test; format: toxicity, subcellular; settings: salmonella enterica subsp. enterica serovar typhimurium
[14] = Mutagenicity in Escherichia coli WP2 uvrA in presence of liver S9 fraction by AMES test; format: toxicity, subcellular
[15] = Mutagenicity in Salmonella typhimurium TA100 in presence of liver S9 fraction by AMES test; format: toxicity, subcellular; settings: salmonella enterica subsp. enterica serovar typhimurium
[16] = Mutagenicity in Salmonella typhimurium TA98 in presence of liver S9 fraction by AMES test; format: toxicity, subcellular; settings: salmonella enterica subsp. enterica serovar typhimurium
[17] = Mutagenicity in Salmonella typhimurium TA1535 in absence of liver S9 fraction by AMES test; format: toxicity; settings: salmonella enterica subsp. enterica serovar typhimurium
[18] = Mutagenicity in Escherichia coli WP2 uvrA in absence of liver S9 fraction by AMES test; format: toxicity
[19] = Mutagenicity in Salmonella typhimurium TA100 in absence of liver S9 fraction by AMES test; format: toxicity; settings: salmonella enterica subsp. enterica serovar typhimurium
[20] = Mutagenicity in Salmonella typhimurium TA97 in absence of liver S9 fraction by AMES test; format: toxicity; settings: salmonella enterica subsp. enterica serovar typhimurium
[21] = Mutagenicity in Salmonella typhimurium TA98 in absence of liver S9 fraction by AMES test; format: toxicity; settings: salmonella enterica subsp. enterica serovar typhimurium
Litomosoides sigmodontis [22] = assay: Antiparasitic activity against Litomosoides sigmodontis infected in BALB/c mouse assessed as reduction in worm burden at 30 mg/kg, sc BID administered for 7 days; format: functional; parameters: scale not given: the % may be the effect or the level left; settings: time 7 day

| SMILES | remaining at 1 h, 3 µM [3] [%] | remaining at 1 h, 3 µM [4] [%] | also measured |
| --- | --- | --- | --- |
| Cc1cccnc1Nc1nsc(-c2ccc(OC3CCOCC3)cn2)n1 | – | – | remaining at 0.5 h, 3 µM [1]: 89%; remaining at 0.5 h, 3 µM [2]: 77% |
| CC(C)Oc1cnc(-c2nsc(Nc3ncccc3N3CCCC3=O)n2)cc1C(F)(F)F | – | – | efflux ratio at 2 h, 10 µM (P-glycoprotein (human)): 3.9 |
| CC(C)c1cnc(Nc2nc(-c3ncccc3OC3CC3)ns2)cc1C(F)(F)F | 100 | 93 | – |
| COc1cccnc1Nc1nc(-c2ccc(OC(C)C)cn2)ns1 | 100 | 100 | – |
| Cc1cccnc1Nc1nc(-c2ccc(OC(C)C)cn2)ns1 | 100 | 100 | Activity (Litomosoides sigmodontis [5]): 58.8% |
| Cc1cccnc1Nc1nc(-c2cc(C3CCN(C)CC3)ccn2)ns1 | 78 | 81 | – |
| CC(=O)N(C)c1cc(C(F)(F)F)cnc1Nc1nc(-c2cc(C(C)C)ccn2)ns1 | – | – | efflux ratio at 2 h, 10 µM (P-glycoprotein (human)): 8.4 |
| COc1ccc(Nc2nc(-c3ccccn3)ns2)nc1 | – | – | remaining at 0.5 h, 3 µM [1]: 78%; Activity (Litomosoides sigmodontis [6]): 50.1%; remaining at 0.5 h, 3 µM [2]: 90% |
| Cc1cccnc1Nc1nc(-c2cc(C#N)c(OC(C)C)cn2)ns1 | 100 | 84 | – |
| Cc1cccnc1Nc1nc(-c2ccc(C(=O)N(C)C)cn2)ns1 | 97 | 94 | – |
| Cc1cccnc1Nc1n[nH]c(-c2ccc(OC3CCOCC3)cn2)n1 | – | – | remaining at 0.5 h, 3 µM [7]: 70%; remaining at 0.5 h, 3 µM [2]: 92% |
| Cc1cccnc1Nc1nc(-c2ccc(C#N)cn2)ns1 | 66 | 73 | – |
| CC(=O)N(C)c1cc(C(F)(F)F)cnc1Nc1nc(-c2ccc(OC(C)C)cn2)ns1 | – | – | efflux ratio at 2 h, 10 µM (P-glycoprotein (human)): 4.1 |
| Cc1cccnc1Nc1nnc(-c2ccc(OC3CCOCC3)cn2)s1 | – | – | remaining at 0.5 h, 3 µM [1]: 89%; remaining at 0.5 h, 3 µM [2]: 100% |
| CC(C)c1cccnc1Nc1nc(-c2ccc(OC3CC3)cn2)ns1 | 39 | 78 | Kinetic_solubility [9]: 0.2 µM; Activity (Onchocerca volvulus): 100% |
| Cc1cccnc1Nc1nc(-c2cc(C#N)ccn2)ns1 | 65 | 78 | – |
| CC(C)c1ccnc(-c2nsc(Nc3cc(C(F)(F)F)ccn3)n2)c1 | 65 | 45 | Activity (Litomosoides sigmodontis [11]): 46% |
| CC(=O)N(C)c1cc(C(F)(F)F)cnc1Nc1nc(-c2cc(OC(C)C)ccn2)ns1 | – | – | Kinetic_solubility [9]: 0.4 µM; efflux ratio at 2 h, 10 µM (P-glycoprotein (human)): 15.2 |
| CC(C)Oc1ccc(-c2nsc(Nc3cc(C(F)(F)F)c(C(C)C)cn3)n2)nc1 | 100 | 100 | – |

| SMILES | remaining at 1 h, 3 µM [3] [%] | remaining at 1 h, 3 µM [4] [%] | also measured |
| --- | --- | --- | --- |
| CC(C)Oc1ccc(-c2nsc(Nc3ncccc3N(C)C)n2)nc1 | 86 | 79 | Activity [12]: Non-Toxic; Activity [13]: Non-Toxic; Activity [14]: Non-Toxic; Activity [15]: Non-Toxic; Activity [16]: Non-Toxic; Activity (Onchocerca volvulus): 100%; Activity [17]: Non-Toxic; Activity [18]: Non-Toxic; Activity [19]: Non-Toxic; Activity [20]: Non-Toxic; Activity [21]: Non-Toxic |
| CC(C)Oc1ccc(-c2nsc(Nc3ncccc3C(N)=O)n2)nc1 | – | – | efflux ratio at 2 h, 10 µM (P-glycoprotein (human)): 4.6 |
| Cc1cccnc1Nc1nc(-c2ccc(OC3CCOCC3)cn2)no1 | 98 | 85 | – |
| Cc1cccnc1Nc1nnc(-c2ccc(OC3CCOCC3)cn2)o1 | – | – | remaining at 0.5 h, 3 µM [1]: 39%; remaining at 0.5 h, 3 µM [2]: 83% |
| Cc1cccnc1Nc1nc(-c2ccc(OC3CC3)cn2)ns1 | 76 | 61 | Activity (Onchocerca volvulus): 100% |
| Cc1cccnc1Nc1nc(-c2cc(C(=O)N(C)C)c(OC(C)C)cn2)ns1 | – | – | remaining at 0.5 h, 3 µM [1]: 90%; remaining at 0.5 h, 3 µM [2]: 91% |
| CC(C)Oc1cnc(-c2nsc(Nc3ncccc3C(C)C)n2)cc1C(F)(F)F | – | – | remaining at 0.5 h, 3 µM [1]: 96%; remaining at 0.5 h, 3 µM [2]: 97% |
| CC(=O)N(C)c1cccnc1Nc1nc(-c2cc(C(F)(F)F)c(OC(C)C)cn2)ns1 | – | – | efflux ratio at 2 h, 10 µM (P-glycoprotein (human)): 4.5 |
| CN1CCC(Oc2ccc(Nc3nc(-c4ccccn4)ns3)nc2)CC1 | 88 | 99 | – |
| Cc1cccnc1Nc1nc(-c2ncc(OC(C)C)cn2)ns1 | – | – | remaining at 0.5 h, 3 µM [1]: 90%; remaining at 0.5 h, 3 µM [2]: 96% |
| CC(C)Oc1cnc(-c2nsc(Nc3ncccc3N(C)C(=O)C3CC3)n2)cc1C(F)(F)F | – | – | efflux ratio at 2 h, 10 µM (P-glycoprotein (human)): 2.2 |
| CC(C)Oc1ccc(-c2nsc(Nc3ncccc3C(=O)N(C)C)n2)nc1 | – | – | efflux ratio at 2 h, 10 µM (P-glycoprotein (human)): 11 |
| Cc1cccnc1Nc1nc(-c2ccc(OC3CCN(C4CC4)CC3)cn2)ns1 | 83 | 76 | Activity (Litomosoides sigmodontis [22]): 85.5% |
| CC(C)Oc1cnc(-c2nsc(Nc3ncccc3N(C)C)n2)cc1C(F)(F)F | – | – | remaining at 0.5 h, 3 µM [1]: 93%; remaining at 0.5 h, 3 µM [2]: 98% |
| Cc1cccnc1Nc1nc(-c2ccc(OC3CCOCC3)cn2)ns1 | 84 | 82 | – |
| Cc1cccnc1Nc1nc(-c2cnc(OC(C)C)cn2)ns1 | 81 | 74 | – |
| CC(C)c1ccnc(-c2nsc(Nc3ncccc3C(F)(F)F)n2)c1 | 45 | 27 | – |
| Cc1cccnc1N(c1nc(-c2ccc(OC(C)C)cn2)ns1)C(C)C | 79 | 60 | – |

Second part, led by results:

| remaining at 1 h, 3 µM [3] [%] | remaining at 1 h, 3 µM [4] [%] | SMILES | also measured |
| --- | --- | --- | --- |
| 72 | 70 | COc1cccnc1Nc1nc(-c2cc(C)ccn2)ns1 | – |
| 89 | 78 | Cc1cccnc1Nc1nc(-c2cc(C(=O)N(C)C)ccn2)ns1 | – |
| 96 | 81 | Cc1cccnc1N(C)c1nc(-c2ccc(OC(C)C)cn2)ns1 | – |
| 59 | 51 | COc1ccc(Nc2nc(-c3ccccn3)cs2)nc1 | – |
| 99 | 82 | CC(C)Oc1ccc(-c2nsc(Nc3ncccc3C(C)C)n2)nc1 | Activity (Litomosoides sigmodontis [8]): 58.8% |
| 86 | 61 | Cc1cccnc1-c1nsc(Nc2ccc(N3CCCC3)cn2)n1 | solubility kinetic at 24 h ([9]; read-out: Kinetic_solubility): 2.17 µM (≈ 0.734 µg/mL); logD at 24.5 h [10]: 2.65; EC50 (Onchocerca gutturosa): 40 nM |
| 100 | 91 | CN(C)c1cccnc1Nc1nc(-c2ccc(OC3CC3)cn2)ns1 | Activity (Onchocerca volvulus): 100% |
| 86 | 73 | CNc1cccnc1Nc1nc(-c2ccc(OC(C)C)cn2)ns1 | – |
| 32 | 4 | CC(C)Oc1ccc(-c2nsc(N(C)c3ncccc3C(C)C)n2)nc1 | – |
| 58 | 53 | Cc1cccnc1Nc1nc(-c2ccc(OC3CC4(C3)CN(C3CC3)C4)cn2)ns1 | – |
| 52 | 32 | Cc1cccnc1Nc1nc(-c2ccc(OC3CCN(C4CC4)CC3(F)F)cn2)ns1 (stereo not drawn) | – |
| 83 | 83 | c1ccc(Nc2nc(-c3ccccn3)ns2)nc1 | – |
| 56 | 61 | Cc1ccnc(-c2nsc(Nc3ncccc3C(F)(F)F)n2)c1 | – |
| 100 | 8 | CC(C)Oc1cc(-c2nsc(Nc3ncccc3N(C)C)n2)ncc1C(F)(F)F | – |
